Measured values as given in ChEMBL document CHEMBL4145675, “2-Phenylquinoline S. aureus NorA Efflux Pump Inhibitors: Evaluation of the Importance of Methoxy Group Introduction” (J Med Chem, 2018).
In brackets after ≈: the same amount, converted by molar mass. Activity calls are given as the source filed them. No cut-off for these calls is given here.

Molecular target: T1, Quinolone resistance protein NorA (Staphylococcus aureus) (UniProt P0A0J7)
T1 sequence (whole entry): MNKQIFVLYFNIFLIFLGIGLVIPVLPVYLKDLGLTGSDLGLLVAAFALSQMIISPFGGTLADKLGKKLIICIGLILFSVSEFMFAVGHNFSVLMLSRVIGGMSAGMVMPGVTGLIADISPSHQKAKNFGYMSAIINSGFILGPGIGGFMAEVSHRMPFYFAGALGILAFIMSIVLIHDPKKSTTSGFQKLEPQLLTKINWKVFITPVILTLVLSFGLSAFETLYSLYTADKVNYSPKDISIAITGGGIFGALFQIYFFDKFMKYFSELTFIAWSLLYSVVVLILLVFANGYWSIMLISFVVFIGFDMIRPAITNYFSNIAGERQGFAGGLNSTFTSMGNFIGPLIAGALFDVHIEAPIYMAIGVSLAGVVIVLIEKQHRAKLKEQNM
Assay: Inhibition of NorA in Staphylococcus aureus SA-1199B expressing GrlA A116E mutant assessed as synergistic potentiation of ciprofloxacin-induced antimicrobial activity at 0.78 ug/ml by microdilution method based Checkerboard assay
Conditions: not given

Row | SMILES | inhibition
1 | CCCOc1ccc(-c2cc(OCCN3CCCCCC3)c3ccc(OC)cc3n2)cc1 | Active
2 | CCCOc1ccc(-c2cc(OCCN(CC)CC)c3c(OC)cccc3n2)cc1 | Active
3 | CCCOc1ccc(-c2cc(OCCN3CCCCCC3)c3cc(OC)cc(OC)c3n2)cc1 | Active
4 | CCCOc1ccc(-c2cc(OCCN3CCc4cc(OC)c(OC)cc4C3)c3ccc(OC)cc3n2)cc1 | Active

Tested on: Staphylococcus aureus
Assay: Antimicrobial activity against Staphylococcus aureus SA-1199B expressing wild type norA by microdilution method
Format: organism-based
Conditions: in vivo
Outline: (§1)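 Broth microdilution MIC per CLSI guidelines. ATCC 25923 is norA wild-type. SA-1199B overexpresses norA and carries an A116E GrlA substitution.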

Row | SMILES | MIC [µg/mL]
5 | CCCOc1ccc(-c2cc(OCCN3CCCCCC3)c3ccc(OC)cc3n2)cc1 | 100 (≈ 230 µM)
6 | CCCOc1ccc(-c2cc(OCCN(CC)CC)c3c(OC)cc(OC)cc3n2)cc1 | > 100
7 | CCCOc1ccc(-c2cc(OCCN(CC)CC)c3c(OC)cccc3n2)cc1 | 12.5 (≈ 30.6 µM)
8 | CCCOc1ccc(-c2cc(OCCN3CCCCC3)c3ccc(OC)cc3n2)cc1 | > 100
9 | CCCOc1ccc(-c2cc(OCCN3CCCCCC3)c3cc(OC)cc(OC)c3n2)cc1 | > 100
10 | CCCOc1ccc(-c2cc(OCCN3CCc4cc(OC)c(OC)cc4C3)c3ccc(OC)cc3n2)cc1 | > 100
11 | CCCOc1ccc(-c2cc(OCCN(CC)CC)c3cc(OC)ccc3n2)cc1 | 50 (≈ 122 µM)

Molecular target: T1, Quinolone resistance protein NorA (Staphylococcus aureus)
Assay: Inhibition of NorA in Staphylococcus aureus SA-1199B expressing GrlA A116E mutant assessed as minimal potentiating drug concentration causing 8 fold reduction in ciprofloxacin MIC by microdilution method based Checkerboard assay
Conditions: not given

Row | SMILES | Activity [µg/mL]
12 | CCCOc1ccc(-c2cc(OCCN3CCCCCC3)c3ccc(OC)cc3n2)cc1 | 3.13
13 | CCCOc1ccc(-c2cc(OCCN(CC)CC)c3c(OC)cc(OC)cc3n2)cc1 | 1.56
14 | CCCOc1ccc(-c2cc(OCCN(CC)CC)c3c(OC)cccc3n2)cc1 | 3.13
15 | CCCOc1ccc(-c2cc(OCCN3CCCCC3)c3ccc(OC)cc3n2)cc1 | 3.13
16 | CCCOc1ccc(-c2cc(OCCN3CCCCCC3)c3cc(OC)cc(OC)c3n2)cc1 | 1.56
17 | CCCOc1ccc(-c2cc(OCCN3CCc4cc(OC)c(OC)cc4C3)c3ccc(OC)cc3n2)cc1 | 3.13
18 | CCCOc1ccc(-c2cc(OCCN(CC)CC)c3cc(OC)ccc3n2)cc1 | 6.25

Tested on: Staphylococcus aureus
Assay: Synergistic potentiation of ciprofloxacin-induced antimicrobial activity against Staphylococcus aureus SA-1199 at 0.78 to 100 ug/ml by microdilution method based Checkerboard assay
Format: functional, organism-based
Conditions: not given

Row | SMILES | inhibition
19 | CCCOc1ccc(-c2cc(OCCN3CCCCCC3)c3ccc(OC)cc3n2)cc1 | Active
20 | CCCOc1ccc(-c2cc(OCCN(CC)CC)c3c(OC)cc(OC)cc3n2)cc1 | Active
21 | CCCOc1ccc(-c2cc(OCCN(CC)CC)c3c(OC)cccc3n2)cc1 | Active
22 | CCCOc1ccc(-c2cc(OCCN3CCCCC3)c3ccc(OC)cc3n2)cc1 | Active
23 | CCCOc1ccc(-c2cc(OCCN3CCCCCC3)c3cc(OC)cc(OC)c3n2)cc1 | Active
24 | CCCOc1ccc(-c2cc(OCCN3CCc4cc(OC)c(OC)cc4C3)c3ccc(OC)cc3n2)cc1 | Active
25 | CCCOc1ccc(-c2cc(OCCN(CC)CC)c3cc(OC)ccc3n2)cc1 | Active

Tested on: Staphylococcus aureus
Assay: Antimicrobial activity against NorA deficient Staphylococcus aureus SA-K1902 by microdilution method
Format: organism-based
Conditions: in vivo
Outline: (§2)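 CLSI broth microdilution MIC of the compound alone. Strains: SA-K1902 (norA deleted), SA-K2378 (SA-K1902 carrying norA plus its promoter on multicopy plasmid pCU1), SA-1199B (norA overexpressing, GrlA A116E).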

Row | SMILES | MIC [µg/mL]
26 | CCCOc1ccc(-c2cc(OCCN(CC)CC)c3c(OC)cc(OC)cc3n2)cc1 | 25 (≈ 57 µM)

Tested on: Staphylococcus aureus
Assay: Antimicrobial activity against Staphylococcus aureus ATCC 25923 by microdilution method
Format: organism-based
Conditions: in vivo
Outline: as §1

Row | SMILES | MIC [µg/mL]
27 | CCCOc1ccc(-c2cc(OCCN3CCCCCC3)c3ccc(OC)cc3n2)cc1 | > 100
28 | CCCOc1ccc(-c2cc(OCCN(CC)CC)c3c(OC)cc(OC)cc3n2)cc1 | 100 (≈ 228 µM)
29 | CCCOc1ccc(-c2cc(OCCN(CC)CC)c3c(OC)cccc3n2)cc1 | 12.5 (≈ 30.6 µM)
30 | CCCOc1ccc(-c2cc(OCCN3CCCCC3)c3ccc(OC)cc3n2)cc1 | 50 (≈ 119 µM)
31 | CCCOc1ccc(-c2cc(OCCN3CCCCCC3)c3cc(OC)cc(OC)c3n2)cc1 | > 100
32 | CCCOc1ccc(-c2cc(OCCN3CCc4cc(OC)c(OC)cc4C3)c3ccc(OC)cc3n2)cc1 | > 100
33 | CCCOc1ccc(-c2cc(OCCN(CC)CC)c3cc(OC)ccc3n2)cc1 | 50 (≈ 122 µM)

Tested on: Staphylococcus aureus
Assay: Antimicrobial activity against Staphylococcus aureus SA-1199B expressing wild type norA and co-expressing GrlA A116E mutant by microdilution method
Format: organism-based
Conditions: in vivo
Outline: as §2

Row | SMILES | MIC [µM]
34 | CCCOc1ccc(-c2cc(OCCN3CCCCCC3)c3ccc(OC)cc3n2)cc1 | 212.3 (≈ 92.3 µg/mL)
35 | CCCOc1ccc(-c2cc(OCCN(CC)CC)c3c(OC)cc(OC)cc3n2)cc1 | > 228
36 | CCCOc1ccc(-c2cc(OCCN(CC)CC)c3c(OC)cccc3n2)cc1 | 30.6 (≈ 12.5 µg/mL)
37 | CCCOc1ccc(-c2cc(OCCN3CCCCC3)c3ccc(OC)cc3n2)cc1 | 238 (≈ 100 µg/mL)
38 | CCCOc1ccc(-c2cc(OCCN3CCCCCC3)c3cc(OC)cc(OC)c3n2)cc1 | > 215
39 | CCCOc1ccc(-c2cc(OCCN3CCc4cc(OC)c(OC)cc4C3)c3ccc(OC)cc3n2)cc1 | > 189
40 | CCCOc1ccc(-c2cc(OCCN(CC)CC)c3cc(OC)ccc3n2)cc1 | 122 (≈ 49.8 µg/mL)

Tested on: not listed separately
Assay: Cytotoxicity in human HepG2 cells assessed as reduction in cell viability incubated for 24 hrs by ATP bioluminescence assay
Format: cell-based
Conditions: not given
Outline: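 Cells were grown to confluence overnight in RPMI 1640 with 10% heat-inactivated fetal calf serum, penicillin and streptomycin. Monolayers were exposed for 24 h at 37 °C to scalar concentrations (0-250 µg/mL). Viability was read by ATP bioluminescence, each concentration in triplicate. CC50 is the concentration reducing cell number by 50% versus untreated controls.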

Row | SMILES | CC50 at 24 h [µg/mL]
41 | CCCOc1ccc(-c2cc(OCCN3CCCCC3)c3ccc(OC)cc3n2)cc1 | 71.5 (≈ 170 µM)
42 | CCCOc1ccc(-c2cc(OCCN(CC)CC)c3cc(OC)ccc3n2)cc1 | 5 (≈ 12.2 µM)

Molecular target: T1, Quinolone resistance protein NorA (Staphylococcus aureus)
Assay: Inhibition of NorA in Staphylococcus aureus SA-1199B expressing GrlA A116E mutant assessed as reduction in EtBr efflux at 50 uM incubated for 5 mins by fluorescence based assay
Conditions: not given
Outline: (§3)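 Cells were grown overnight in cation-supplemented Mueller-Hinton broth at 35 °C and subcultured to OD600 0.7–0.8. They were loaded at OD600 0.8 with 25 µM EtBr plus 100 µM CCCP (final) for 20 min at room temperature. Cells were then resuspended in fresh broth with or without compound, 50 µM for the single-point screen or a concentration series for IC50. Fluorescence (ex 485/em 645 nm) was read for 5 min. Inhibition was calculated from the fluorescence decrease versus untreated cells. Biological triplicate, each run twice.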

Row | SMILES | inhibition [%]
43 | CCCOc1ccc(-c2cc(OCCN3CCCCCC3)c3ccc(OC)cc3n2)cc1 | 91.3
44 | CCCOc1ccc(-c2cc(OCCN(CC)CC)c3c(OC)cc(OC)cc3n2)cc1 | 93.1
45 | CCCOc1ccc(-c2cc(OCCN(CC)CC)c3c(OC)cccc3n2)cc1 | 96.5
46 | CCCOc1ccc(-c2cc(OCCN3CCCCC3)c3ccc(OC)cc3n2)cc1 | 100
47 | CCCOc1ccc(-c2cc(OCCN3CCCCCC3)c3cc(OC)cc(OC)c3n2)cc1 | 80.3
48 | CCCOc1ccc(-c2cc(OCCN3CCc4cc(OC)c(OC)cc4C3)c3ccc(OC)cc3n2)cc1 | 91
49 | CCCOc1ccc(-c2cc(OCCN(CC)CC)c3cc(OC)ccc3n2)cc1 | 99

Tested on: Staphylococcus aureus
Assay: Synergistic potentiation of ciprofloxacin-induced antimicrobial activity against wild type Staphylococcus aureus ATCC 25923 at 0.78 to 100 ug/ml by microdilution method based Checkerboard assay
Format: functional, organism-based
Conditions: not given

Row | SMILES | synergistic potentiation of ciprofloxacin activity
50 | CCCOc1ccc(-c2cc(OCCN3CCCCCC3)c3ccc(OC)cc3n2)cc1 | Active
51 | CCCOc1ccc(-c2cc(OCCN(CC)CC)c3c(OC)cc(OC)cc3n2)cc1 | Active
52 | CCCOc1ccc(-c2cc(OCCN(CC)CC)c3c(OC)cccc3n2)cc1 | Active
53 | CCCOc1ccc(-c2cc(OCCN3CCCCC3)c3ccc(OC)cc3n2)cc1 | Active
54 | CCCOc1ccc(-c2cc(OCCN3CCCCCC3)c3cc(OC)cc(OC)c3n2)cc1 | Active
55 | CCCOc1ccc(-c2cc(OCCN3CCc4cc(OC)c(OC)cc4C3)c3ccc(OC)cc3n2)cc1 | Active
56 | CCCOc1ccc(-c2cc(OCCN(CC)CC)c3cc(OC)ccc3n2)cc1 | Active

Molecular target: T1, Quinolone resistance protein NorA (Staphylococcus aureus)
Assay: Inhibition of NorA in Staphylococcus aureus SA-1199B expressing GrlA A116E mutant assessed as synergistic potentiation of ciprofloxacin-induced antimicrobial activity at 0.78 to 100 ug/ml by microdilution method based Checkerboard assay
Conditions: not given

Row | SMILES | inhibition
57 | CCCOc1ccc(-c2cc(OCCN3CCCCCC3)c3ccc(OC)cc3n2)cc1 | Active
58 | CCCOc1ccc(-c2cc(OCCN(CC)CC)c3c(OC)cc(OC)cc3n2)cc1 | Active
59 | CCCOc1ccc(-c2cc(OCCN(CC)CC)c3c(OC)cccc3n2)cc1 | Active
60 | CCCOc1ccc(-c2cc(OCCN3CCCCC3)c3ccc(OC)cc3n2)cc1 | Active
61 | CCCOc1ccc(-c2cc(OCCN3CCCCCC3)c3cc(OC)cc(OC)c3n2)cc1 | Active
62 | CCCOc1ccc(-c2cc(OCCN3CCc4cc(OC)c(OC)cc4C3)c3ccc(OC)cc3n2)cc1 | Active
63 | CCCOc1ccc(-c2cc(OCCN(CC)CC)c3cc(OC)ccc3n2)cc1 | Active

Molecular target: Quinolone resistance protein NorA (Staphylococcus aureus, UniProt P0A0J7, A116E)
Assay: Inhibition of NorA in Staphylococcus aureus SA-1199B expressing GrlA A116E mutant assessed as reduction in EtBr efflux incubated for 5 mins by fluorescence based assay
Conditions: not given
Outline: as §3

Row | SMILES | IC50 [µM]
64 | CCCOc1ccc(-c2cc(OCCN3CCCCCC3)c3ccc(OC)cc3n2)cc1 | 4.9
65 | CCCOc1ccc(-c2cc(OCCN(CC)CC)c3c(OC)cc(OC)cc3n2)cc1 | 2.8
66 | CCCOc1ccc(-c2cc(OCCN(CC)CC)c3c(OC)cccc3n2)cc1 | 9.4
67 | CCCOc1ccc(-c2cc(OCCN3CCCCC3)c3ccc(OC)cc3n2)cc1 | 4
68 | CCCOc1ccc(-c2cc(OCCN3CCCCCC3)c3cc(OC)cc(OC)c3n2)cc1 | 1.8
69 | CCCOc1ccc(-c2cc(OCCN3CCc4cc(OC)c(OC)cc4C3)c3ccc(OC)cc3n2)cc1 | 4.7
70 | CCCOc1ccc(-c2cc(OCCN(CC)CC)c3cc(OC)ccc3n2)cc1 | 4.7
